According to ChEMBL document CHEMBL1124002, “Antiallergy agents. 1. Substituted 1,8-naphthyridin-2(1H)-ones as inhibitors of SRS-A release” (J Med Chem, 1988):

How the values were obtained:
Type in all cases: functional
[1] = species on record: Cavia porcellus; assay: Percent inhibition of SRS-A release in vitro at a dose of 10 uM in guinea pig
In short: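 Male Hartley guinea pigs were sensitized with ovalbumin (5 mg ip + 5 mg sc on day 1, 5 mg ip on day 4). About 400 mg chopped lung was preincubated with compound for 12 min at 37 °C in Tyrode's with 10 mM cysteine, then challenged with 20 μg/mL ovalbumin (final) for 0.25 h. SRS-A in ethanol-extracted supernatant was bioassayed on mepyramine-treated ileum against a rat SRS-A standard. Results are % inhibition versus vehicle, from 3-4 lungs.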

[2] = test system: Cavia porcellus; assay: Percent inhibition of bronchospasm in vivo at a dose of 25 mg/kg in guinea pig; conditions: Bronchiole
In short: (§1)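 Guinea pigs were sensitized with ovalbumin and used 3-4 weeks later. They were fasted and anesthetized with dialurethane ip. Compounds were given orally 2 h before challenge. Propranolol 1 mg/kg, indomethacin 5 mg/kg and mepyramine 2 mg/kg were given iv 15 min before a 0.5 min aerosol of 0.5% ovalbumin through the tracheal cannula. The rise in inflation pressure measured bronchoconstriction. Results are % inhibition, 4-5 animals per group.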

[3] = test system: Cavia porcellus; assay: Percent inhibition of bronchospasm in vivo at a dose of 12.5 mg/kg in guinea pig; conditions: Bronchiole; in short: as §1

Row | Compound | inhibition at 10 µM [1] [%] | inhibition in vivo at 25 mg/kg [2] [%] | inhibition in vivo at 12.5 mg/kg [3] [%]
1 | CCCCc1c(O)c2cccnc2n(-c2ccc(O)c(C(=O)O)c2)c1=O | 0 |  | 
2 | CCCCc1c(=O)c2cccnc2n2c1oc1ccccc12 | 14 |  | 
3 | CCCCc1c(OCC2COC(C)(C)O2)c2cccnc2n(-c2ccccc2)c1=O (stereo not drawn) | 0 |  | 
4 | CCCCc1c(O)c2cccnc2n(-c2ccc(OCc3ccccc3)cc2)c1=O | 50 | 0 | 
5 | CCCCCCCCc1c(O)c2cccnc2n(-c2ccccc2)c1=O | 51 | 0 | 
6 | CCCCCc1c(O)c2cccnc2n(-c2ccccc2)c1=O | 49 | 42 | 
7 | CCCCc1c(O)c2ccccc2n(-c2ccncc2)c1=O | 31 |  | 
8 | CCCCc1ccc(-n2c(=O)c(CCCC)c(O)c3cccnc32)cc1 | 50 | 13 | 
9 | O=c1c(C2CCCCC2)c(O)c2cccnc2n1-c1ccccc1 | 66 | 45 | 
10 | C=CCc1c(OC(C)=O)c2cccnc2n(-c2cccc(OC)c2)c1=O | 84 |  | 32
11 | CCCCc1c(O)c2cccnc2n(-c2cccnc2)c1=O | 33 |  | 
12 | CCCCc1c(O)c2cccnc2n(-c2ccc(OC)c(OC)c2)c1=O | 57 | 0 | 
13 | C=CCOc1c(CCCC)c(=O)n(-c2ccccc2)c2ncccc12 | 0 |  | 
14 | CCCCc1c(OCC(O)CO)c2cccnc2n(-c2ccccc2)c1=O (stereo not drawn) | 0 |  | 
15 | CCCCc1c(OCC)c2cccnc2n(-c2ccccc2)c1=O | 0 |  | 
16 | CCCCc1c(O)c2cc(Br)cnc2n(-c2ccccc2)c1=O | 73 | 5 | 
17 | CCCCc1c(O)c2cccnc2n(-c2cccc(SC)c2)c1=O | 62 | 55 | 
18 | CCCCc1c(O)c2cccnc2n(-c2ccc(C(C)O)cc2)c1=O (stereo not drawn) | 48 |  | 
19 | C=CCc1c(OC(C)=O)c2cccnc2n(-c2ccc(OC)cc2)c1=O | 52 | 42 | 
20 | CC(C)=CCc1c(O)c2cccnc2n(-c2ccccc2)c1=O | 45 |  | 
21 | CCCCc1c(O)c2cccnc2n(CCN(C)C)c1=O | 0 |  | 
22 | CCCCc1c(OC(C)=O)c2cccnc2n(-c2cccc(S(C)(=O)=O)c2)c1=O | 20 |  | 
23 | Cc1c(O)c2cccnc2n(-c2ccccc2)c1=O | 52 | 33 | 
24 | CCCCc1c(O)c2cccnc2n(-c2ccc3c(c2)CCC3)c1=O | 55 | 1 | 
25 | CCCCc1c(O)c2cc3c(nc2n(-c2ccccc2)c1=O)CCCC3 | 38 |  | 
26 | CCCCc1c(O)c2cccnc2n(-c2ccc(Oc3ccccc3)cc2)c1=O | 54 | 0 | 
27 | CCCCc1c(O)c2cccnc2n(-c2c(C)cccc2C)c1=O | 0 |  | 

Row | Compound | inhibition at 10 µM [1] [%] | inhibition in vivo at 25 mg/kg [2] [%] | inhibition in vivo at 12.5 mg/kg [3] [%]
28 | CCCCc1c(O)c2cccnc2n(-c2ccc(C(C)=O)cc2)c1=O | 37 |  | 
29 | CCCCc1c(OCCCN(C)C)c2cccnc2n(-c2ccccc2)c1=O | 0 | 13 | 
30 | C=CCc1c(O)c2cccnc2n(-c2ccc(OC)cc2)c1=O | 3 |  | 
31 | CCCCc1c(OCCCO)c2cccnc2n(-c2ccccc2)c1=O | 7 |  | 
32 | CCCCc1c(OC(C)=O)c2cccnc2n(-c2ccc(S(C)(=O)=O)cc2)c1=O | 26 |  | 
33 | CCCCc1c(O)c2cc3ccccc3nc2n(-c2ccccc2)c1=O | 0 |  | 
34 | CCCCc1c(O)c2cccnc2n(Cc2ccccc2)c1=O | 0 |  | 
35 | C#CCOc1c(CCCC)c(=O)n(-c2ccccc2)c2ncccc12 | 0 |  | 
36 | CCCCc1c(O)c2cccnc2n(-c2cccc(Cl)c2C)c1=O | 5 |  | 
37 | O=c1c(-c2ccccc2)c(O)c2cccnc2n1-c1ccccc1 | 48 |  | 
38 | O=c1c(CC2CCCCC2)c(O)c2cccnc2n1-c1ccccc1 | 30 |  | 
39 | CCCCc1c(O)c2ncccc2n(-c2ccccc2)c1=O | 43 |  | 
40 | CCCCc1c(O)c2cccnc2n(-c2ccccc2C)c1=O | 55 | 9 | 
41 | C=CCc1c(OC(C)=O)c2cccnc2n(-c2cccc(C(F)(F)F)c2)c1=O | 65 |  | 
42 | CCCCc1c(OCCOCC)c2cccnc2n(-c2ccccc2)c1=O | 0 |  | 
43 | CCCCc1c(O)c2c(n(-c3ccccc3)c1=O)NCCC2 | 51 | 17 | 
44 | CCCCc1c(OC(C)=O)c2cccnc2n(-c2cccc([S+](C)[O-])c2)c1=O (stereo not drawn) | 28 |  | 
45 | C=CCc1c(O)c2cccnc2n(-c2cccc(OC)c2)c1=O | 56 | 46 | 
46 | CC(O)CCc1c(O)c2cccnc2n(-c2ccccc2)c1=O (stereo not drawn) | 53 | 32 | 
47 | CCCCc1c(O)c2cccnc2n(-c2ccc(F)cc2F)c1=O | 27 |  | 
48 | O=c1cc(O)c2cccnc2n1-c1ccccc1 | 0 |  | 
49 | CCCCc1c(OC(C)=O)c2cccnc2n(-c2ccc(OC(C)=O)c(C(=O)O)c2)c1=O | 17 |  | 
50 | CCCCc1c(O)nc2ncccc2c1O | 15 |  | 
51 | CCCCc1c(O)c2cccnc2n(-c2cc(OC)c(OC)c(OC)c2)c1=O | 22 |  | 
52 | CCCCc1c(O)c2cccnc2n(-c2ccccc2SC)c1=O | 32 |  | 
53 | CCCCc1c(O)c2cccnc2n(-c2ccc(SC)cc2)c1=O | 86 | 8 | 
54 | O=c1c(CCCCc2ccccc2)c(O)c2cccnc2n1-c1ccccc1 | 9 |  | 

Row | Compound | inhibition at 10 µM [1] [%] | inhibition in vivo at 25 mg/kg [2] [%] | inhibition in vivo at 12.5 mg/kg [3] [%]
55 | CCCCOc1ccc(-n2c(=O)c(CCCC)c(O)c3cccnc32)cc1 | 17 |  | 
56 | CCCCc1c(O)c2ccc(C)nc2n(-c2ccccc2)c1=O | 21 |  | 
57 | CCCCc1c(O)c2cc(O)cnc2n(-c2ccccc2)c1=O | 69 | 0 | 
58 | CCCCCCn1c(=O)c(CCCC)c(O)c2cccnc21 | 63 | 15 | 
59 | CCCCc1c(O)c2cccnc2n(-c2ccc(O)cc2)c1=O | 44 |  | 
60 | CCCCc1c(O)c2ccncc2n(-c2ccccc2)c1=O | 0 |  | 
61 | CCCCc1c(OC(C)=O)c2cccnc2n(-c2ccc(OC)cc2)c1=O | 64 | 32 | 
62 | CCCCc1c(O)c2cc(OC)cnc2n(-c2ccccc2)c1=O | 3 |  | 
63 | CCCCc1c(OCCO)c2cccnc2n(-c2ccccc2)c1=O | 86 | 64 | 
64 | CCCCc1c(O)c2cncnc2n(-c2ccccc2)c1=O | 9 |  | 
65 | CCCCc1c(O)c2cccnc2n(-c2ccc(OC)cc2)c1=O | 87 | 51 | 
66 | CCCCc1c(OC(C)=O)c2cccnc2n(-c2ccc([S+](C)[O-])cc2)c1=O (stereo not drawn) | 11 |  | 
67 | C=CCc1c(OC(C)=O)c2cccnc2n(-c2ccccc2OC)c1=O | 35 |  | 
68 | C=CCCCCCCCc1c(OC(C)=O)c2cccnc2n(-c2ccccc2)c1=O | 15 |  | 
69 | CCCCc1c(OC(C)=O)c2cccnc2n(-c2ccc(SC)cc2)c1=O | 38 |  | 
70 | CC(C)=CCc1c(O)c2nccnc2n(-c2ccccc2)c1=O | 69 | 10 | 
71 | CC(=O)CCc1c(O)c2cccnc2n(-c2ccccc2)c1=O | 36 |  | 
72 | CC1(CCc2c(O)c3cccnc3n(-c3ccccc3)c2=O)OCCO1 | 52 | 0 | 
73 | CC(=O)Oc1c(CCC2CCCCN2C)c(=O)n(-c2ccccc2)c2ncccc12 (stereo not drawn) | 19 |  | 
74 | CCCCc1c(O)c2nccnc2n(-c2ccccc2)c1=O | 75 | 36 | 
75 | C=CCc1c(O)c2cccnc2n(-c2cccc(C(F)(F)F)c2)c1=O | 50 | 0 | 
76 | CCCCc1c(O)c2cc3c(nc2n(-c2ccccc2)c1=O)CCC3 | 22 |  | 
77 | CCCCc1c(OC(C)=O)c2cccnc2n(-c2cccc(SC)c2)c1=O | 57 | 27 | 
78 | CCCCc1c(O)c2cnccc2n(-c2ccccc2)c1=O | 0 |  | 
79 | C=CCc1c(OC(C)=O)c2cc(OC)cnc2n(-c2ccccc2)c1=O | 0 |  | 
